Activity calls are given as the source filed them. No cut-off for these calls is given here.
Columns and labels:
[1] = system: Nucleic Acid; test: Binding affinity to 14mer DNA assessed as change in melting temperature by spectrophotometry; type: nucleic-acid assay
How it was run: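 Thermal melting of 14-mer oligonucleotide duplexes (HRE or ARE sequence) with and without polyamide, read by UV spectrophotometry in 1 cm quartz cuvettes with a thermostatted holder. Buffer was 10 mM sodium cacodylate, 10 mM KCl, 10 mM MgCl2, 5 mM CaCl2, pH 7.0. ΔTm is taken relative to the free duplex.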

[2] = system: Nucleic Acid; test: Binding affinity to 5'-TTGCAGAACAGCAA-3' sequence of DNA assessed as change in melting temperature by spectrophotometry; type: nucleic-acid assay
[3] = system: LNCaP; test: Cytotoxicity against human LNCAP cells after 48 hrs by WST1 assay; type: functional, cell-based
How it was run: (§1)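 LNCaP cells were seeded at 10-15 × 10^2 per well and allowed to settle 48 h before polyamide was added as 2× media solutions (DMSO <0.1%). After 48 h exposure, media was replaced and cells recovered 24 h. WST-1 was added for 30 min and A450 read. Wells were corrected for media-only background and normalized to untreated controls.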

[4] = system: LNCaP; test: Cytotoxicity against human LNCAP cells assessed as cell viability at 0.01 to 30 uM after 48 hrs by WST1 assay; type: functional; how it was run: as §1
[5] = system: LNCaP; test: Inhibition of dihydrotestosterone-induced prostate specific antigen expression in human LNCAP cells at 5 uM by quantitative RT-PCR analysis; type: functional
How it was run: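 LNCaP cells were induced with 1 nM DHT and PSA mRNA measured by quantitative real-time RT-PCR. Oxime-linked polyamides were given at 5, 1 and 0.1 μM, and unconjugated controls at 5 μM, with DMSO ≤0.1%. Expression was normalized to untreated DHT-induced cells; uninduced and DMSO controls were included.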

[6] = system: Nucleic Acid; test: Binding affinity to 5'-GTGCATACGTGGGC-3' sequence of DNA assessed as change in melting temperature by spectrophotometry; type: nucleic-acid assay
[7] = system: U-251; test: Inhibition of desferrioxamine-induced VEGF mRNA expression in human U251 cells at 1 uM by quantitative RT-PCR analysis; type: functional
How it was run: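 In U251 cells, induced VEGF mRNA was quantified by real-time RT-PCR after polyamide at 1, 0.2 and 0.02 μM, with DMSO ≤0.1%. Values were normalized to untreated induced cells; uninduced and DMSO-vehicle controls were run alongside.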

Cn1cc(NC(=O)c2cc(NC(=O)c3cc(NC(=O)c4nc(NC(=O)[C@H](N)CCNC(=O)c5nc(NC(=O)c6cc(NC(=O)c7nc(NC(=O)c8nccn8C)cn7C)cn6C)cn5C)cn4C)cn3C)cn2C)cc1C(=O)NCCCN gave a ΔTm [1] of 4.1 °C.
Work on Cn1cc(NC(=O)c2cc(NC(=O)c3cc(NC(=O)c4nc(NC(=O)[C@H](N)CCNC(=O)c5nc(NC(=O)c6cc(NC(=O)c7nc(NC(=O)c8nccn8C)cn7C)cn6C)cn5C)cn4C)cn3C)cn2C)cc1C(=O)NCCCCCCCNC(=O)c1cccc(C(=O)O)c1 yielded a ΔTm [1] of 0.7 °C.
Cn1cc(NC(=O)c2cc(NC(=O)c3cc(NC(=O)c4nc(NC(=O)[C@H](N)CCNC(=O)c5cc(NC(=O)c6cc(NC(=O)c7cc(NC(=O)c8nccn8C)cn7C)cn6C)cn5C)cn4C)cn3C)cn2C)cc1C(=O)NCCCNC(=O)c1cccc(C(=O)O)c1 gave a ΔTm [2] of 11.1 °C, an IC50 [3] greater than 30 µM and an Activity [4] of less than 50%.
With Cn1cc(NC(=O)c2cc(NC(=O)c3nc(NC(=O)c4cc(NC(=O)[C@H](N)CCNC(=O)c5nc(NC(=O)c6cc(NC(=O)c7cc(NC(=O)c8nccn8C)cn7C)cn6C)cn5C)cn4C)cn3C)cn2C)cc1C(=O)NCCCON the ΔTm [1] was 2 °C and the inhibition at 5 µM [5] was 10%.
Cn1cc(NC(=O)c2cc(NC(=O)c3nc(NC(=O)c4cc(NC(=O)[C@H](N)CCNC(=O)c5nc(NC(=O)c6cc(NC(=O)c7cc(NC(=O)c8sccc8Cl)cn7C)cn6C)cn5C)cn4C)cn3C)cn2C)cc1C(=O)NCCCNC(=O)c1cccc(C(=O)O)c1 showed a ΔTm [6] of 9.5 °C.
CN(CCCNC(=O)c1cccc(C(=O)O)c1)CCCNC(=O)c1cc(NC(=O)c2cc(NC(=O)c3nc(NC(=O)c4cc(NC(=O)[C@H](N)CCNC(=O)c5nc(NC(=O)c6cc(NC(=O)c7cc(NC(=O)c8nccn8C)cn7C)cn6C)cn5C)cn4C)cn3C)cn2C)cn1C gave a ΔTm [1] of 4 °C and an Activity [4] of less than 50%.
In the case of Cn1cc(NC(=O)c2cc(NC(=O)c3nc(NC(=O)c4cc(NC(=O)[C@H](N)CCNC(=O)c5nc(NC(=O)c6cc(NC(=O)c7cc(NC(=O)c8nccn8C)cn7C)cn6C)cn5C)cn4C)cn3C)cn2C)cc1C(=O)NCCCCCCCN, the ΔTm [1] is reported as -0.9 °C.
In the case of Cn1cc(NC(=O)c2cc(NC(=O)c3cc(NC(=O)c4nc(NC(=O)[C@H](N)CCNC(=O)c5nc(NC(=O)c6cc(NC(=O)c7nc(NC(=O)c8nccn8C)cn7C)cn6C)cn5C)cn4C)cn3C)cn2C)cc1C(=O)NCCCNC(=O)c1cccc(C(=O)O)c1, the ΔTm [1] is reported as 0.5 °C.
Compound Cn1cc(NC(=O)c2cc(NC(=O)c3cc(NC(=O)c4nc(NC(=O)[C@H](N)CCNC(=O)c5cc(NC(=O)c6cc(NC(=O)c7cc(NC(=O)c8nccn8C)cn7C)cn6C)cn5C)cn4C)cn3C)cn2C)cc1C(=O)NCCCON has a ΔTm [2] of 11.2 °C and an inhibition at 5 µM [5] of 50%.
For Cn1cc(NC(=O)c2cc(NC(=O)c3nc(NC(=O)c4cc(NC(=O)[C@H](N)CCNC(=O)c5nc(NC(=O)c6cc(NC(=O)c7cc(NC(=O)c8nccn8C)cn7C)cn6C)cn5C)cn4C)cn3C)cn2C)cc1C(=O)NCCCN, the ΔTm [1] was 5.3 °C.
Cn1cc(NC(=O)c2cc(NC(=O)c3cc(NC(=O)c4nc(NC(=O)[C@H](N)CCNC(=O)c5cc(NC(=O)c6cc(NC(=O)c7cc(NC(=O)c8nccn8C)cn7C)cn6C)cn5C)cn4C)cn3C)cn2C)cc1C(=O)NCCCCCCCNC(=O)c1cccc(C(=O)O)c1 gave a ΔTm [2] of 10.4 °C, an IC50 [3] greater than 30 µM and an Activity [4] of less than 50%.
Work on CN(CCCN)CCCNC(=O)c1cc(NC(=O)c2cc(NC(=O)c3nc(NC(=O)c4cc(NC(=O)[C@H](N)CCNC(=O)c5nc(NC(=O)c6cc(NC(=O)c7cc(NC(=O)c8sccc8Cl)cn7C)cn6C)cn5C)cn4C)cn3C)cn2C)cn1C yielded a ΔTm [6] of 14.8 °C.
With Cn1cc(NC(=O)c2cc(NC(=O)c3nc(NC(=O)c4cc(NC(=O)[C@H](N)CCNC(=O)c5nc(NC(=O)c6cc(NC(=O)c7cc(NC(=O)c8sccc8Cl)cn7C)cn6C)cn5C)cn4C)cn3C)cn2C)cc1C(=O)NCCCON the ΔTm [6] was 10.6 °C.
Cn1cc(NC(=O)c2cc(NC(=O)c3nc(NC(=O)c4cc(NC(=O)[C@H](N)CCNC(=O)c5nc(NC(=O)c6cc(NC(=O)c7cc(NC(=O)c8sccc8Cl)cn7C)cn6C)cn5C)cn4C)cn3C)cn2C)cc1C(=O)NCCCN gave a ΔTm [6] of 13.5 °C.
With Cn1cc(NC(=O)c2cc(NC(=O)c3nc(NC(=O)c4cc(NC(=O)[C@H](N)CCNC(=O)c5nc(NC(=O)c6cc(NC(=O)c7cc(NC(=O)c8sccc8Cl)cn7C)cn6C)cn5C)cn4C)cn3C)cn2C)cc1C(=O)NCCCCCCCN the ΔTm [6] was 12.7 °C.
In the case of CN(C)CCCNC(=O)CCNC(=O)c1cc(NC(=O)c2cc(NC(=O)c3cc(NC(=O)c4nc(NC(=O)[C@H](N)CCNC(=O)c5cc(NC(=O)c6cc(NC(=O)c7cc(NC(=O)c8nccn8C)cn7C)cn6C)cn5C)cn4C)cn3C)cn2C)cn1C, the ΔTm [2] is reported as 14.3 °C.
For Cn1cc(NC(=O)c2cc(NC(=O)c3cc(NC(=O)c4nc(NC(=O)[C@H](N)CCNC(=O)c5nc(NC(=O)c6cc(NC(=O)c7nc(NC(=O)c8nccn8C)cn7C)cn6C)cn5C)cn4C)cn3C)cn2C)cc1C(=O)NCCCCCCCN, the ΔTm [1] was 2.1 °C.
With Cn1cc(NC(=O)c2cc(NC(=O)c3cc(NC(=O)c4nc(NC(=O)[C@H](N)CCNC(=O)c5nc(NC(=O)c6cc(NC(=O)c7nc(NC(=O)c8nccn8C)cn7C)cn6C)cn5C)cn4C)cn3C)cn2C)cc1C(=O)NCCCON the ΔTm [1] was 0.1 °C.
For CN(CCCNC(=O)c1cccc(C(=O)O)c1)CCCNC(=O)c1cc(NC(=O)c2cc(NC(=O)c3nc(NC(=O)c4cc(NC(=O)[C@H](N)CCNC(=O)c5nc(NC(=O)c6cc(NC(=O)c7cc(NC(=O)c8sccc8Cl)cn7C)cn6C)cn5C)cn4C)cn3C)cn2C)cn1C, the inhibition [7] was “Active” and the ΔTm [6] was 11.7 °C.
Cn1cc(NC(=O)c2cc(NC(=O)c3nc(NC(=O)c4cc(NC(=O)[C@H](N)CCNC(=O)c5nc(NC(=O)c6cc(NC(=O)c7cc(NC(=O)c8nccn8C)cn7C)cn6C)cn5C)cn4C)cn3C)cn2C)cc1C(=O)NCCCCCCCNC(=O)c1cccc(C(=O)O)c1 showed a ΔTm [1] of 2.6 °C and an Activity [4] of less than 50%.
With CN(CCCN)CCCNC(=O)c1cc(NC(=O)c2cc(NC(=O)c3cc(NC(=O)c4nc(NC(=O)[C@H](N)CCNC(=O)c5nc(NC(=O)c6cc(NC(=O)c7nc(NC(=O)c8nccn8C)cn7C)cn6C)cn5C)cn4C)cn3C)cn2C)cn1C the ΔTm [1] was 3.1 °C.
With CN(CCCNC(=O)c1cccc(C(=O)O)c1)CCCNC(=O)c1cc(NC(=O)c2cc(NC(=O)c3cc(NC(=O)c4nc(NC(=O)[C@H](N)CCNC(=O)c5nc(NC(=O)c6cc(NC(=O)c7nc(NC(=O)c8nccn8C)cn7C)cn6C)cn5C)cn4C)cn3C)cn2C)cn1C the ΔTm [1] was 0.9 °C.
With Cn1cc(NC(=O)c2cc(NC(=O)c3nc(NC(=O)c4cc(NC(=O)[C@H](N)CCNC(=O)c5nc(NC(=O)c6cc(NC(=O)c7cc(NC(=O)c8nccn8C)cn7C)cn6C)cn5C)cn4C)cn3C)cn2C)cc1C(=O)NCCCNC(=O)c1cccc(C(=O)O)c1 the ΔTm [1] was 1.5 °C and the Activity [4] was less than 50%.
Cn1cc(NC(=O)c2cc(NC(=O)c3nc(NC(=O)c4cc(NC(=O)[C@H](N)CCNC(=O)c5nc(NC(=O)c6cc(NC(=O)c7cc(NC(=O)c8sccc8Cl)cn7C)cn6C)cn5C)cn4C)cn3C)cn2C)cc1C(=O)NCCCCCCCNC(=O)c1cccc(C(=O)O)c1 gave a ΔTm [6] of 9 °C.
CN(C)CCCNC(=O)CCNC(=O)c1cc(NC(=O)c2cc(NC(=O)c3cc(NC(=O)c4nc(NC(=O)[C@H](N)CCNC(=O)c5nc(NC(=O)c6cc(NC(=O)c7nc(NC(=O)c8nccn8C)cn7C)cn6C)cn5C)cn4C)cn3C)cn2C)cn1C gave a ΔTm [6] of 1.6 °C.
CN(C)CCCNC(=O)CCNC(=O)c1cc(NC(=O)c2cc(NC(=O)c3nc(NC(=O)c4cc(NC(=O)[C@H](N)CCNC(=O)c5nc(NC(=O)c6cc(NC(=O)c7cc(NC(=O)c8sccc8Cl)cn7C)cn6C)cn5C)cn4C)cn3C)cn2C)cn1C showed a ΔTm [6] of 12.4 °C.
Cn1cc(NC(=O)c2cc(NC(=O)c3cc(NC(=O)c4nc(NC(=O)[C@H](N)CCNC(=O)c5cc(NC(=O)c6cc(NC(=O)c7cc(NC(=O)c8nccn8C)cn7C)cn6C)cn5C)cn4C)cn3C)cn2C)cc1C(=O)NCCCCCCCN was tested, and the ΔTm [2] was 14.3 °C.
With CN(CCCN)CCCNC(=O)c1cc(NC(=O)c2cc(NC(=O)c3nc(NC(=O)c4cc(NC(=O)[C@H](N)CCNC(=O)c5nc(NC(=O)c6cc(NC(=O)c7cc(NC(=O)c8nccn8C)cn7C)cn6C)cn5C)cn4C)cn3C)cn2C)cn1C the ΔTm [1] was 6.4 °C.
With CN(CCCN)CCCNC(=O)c1cc(NC(=O)c2cc(NC(=O)c3cc(NC(=O)c4nc(NC(=O)[C@H](N)CCNC(=O)c5cc(NC(=O)c6cc(NC(=O)c7cc(NC(=O)c8nccn8C)cn7C)cn6C)cn5C)cn4C)cn3C)cn2C)cn1C the ΔTm [2] was 17.3 °C.
Work on Cn1cc(NC(=O)c2cc(NC(=O)c3cc(NC(=O)c4nc(NC(=O)[C@H](N)CCNC(=O)c5cc(NC(=O)c6cc(NC(=O)c7cc(NC(=O)c8nccn8C)cn7C)cn6C)cn5C)cn4C)cn3C)cn2C)cc1C(=O)NCCCN yielded a ΔTm [2] of 16.2 °C.
CN(C)CCCNC(=O)CCNC(=O)c1cc(NC(=O)c2cc(NC(=O)c3nc(NC(=O)c4cc(NC(=O)[C@H](N)CCNC(=O)c5nc(NC(=O)c6cc(NC(=O)c7cc(NC(=O)c8nccn8C)cn7C)cn6C)cn5C)cn4C)cn3C)cn2C)cn1C showed a ΔTm [1] of 3.6 °C.

Source: ChEMBL document CHEMBL1155270, “Modifications at the C-terminus to improve pyrrole-imidazole polyamide activity in cell culture” (J Med Chem, 2009)
